Data taken from ChEMBL document CHEMBL5058577, “EUbOPEN Chemogenomics Library 2 (Multiplex)” (2022).

Tested on: Fibroblast
Assay: Multiplex assay against human fibroblast
Format: toxicity, cell-based
Procedure, shortened: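 On a CQ1 microscope at 37°C and 5% CO2, live cells were imaged after compound addition. They had been stained at seeding with Hoechst33342, BioTracker Green Microtubule Cytoskeleton Dye, MitoTracker Red and Annexin V Alexa Fluor 680. CellPathfinder machine-learning gating assigned cells to Hoechst high-intensity objects or normal cells, normal cells to healthy, pyknosed or fragmented nuclei, and pyknosed cells to mitotic or apoptotic. Tubulin, mitochondrial-mass and membrane-permeability phenotypes are per cents of healthy-nucleus cells.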

[1] = 12 h, 1 µM, compound concentration 1 uM, replicate 1
[2] = 12 h, 1 µM, compound concentration 1 uM, replicate 2
[3] = 12 h, 10 µM, compound concentration 10 uM, replicate 1
[4] = 12 h, 10 µM, compound concentration 10 uM, replicate 2
[5] = 24 h, 1 µM, compound concentration 1 uM, replicate 1
[6] = 24 h, 1 µM, compound concentration 1 uM, replicate 2
[7] = 24 h, 10 µM, compound concentration 10 uM, replicate 1
[8] = 24 h, 10 µM, compound concentration 10 uM, replicate 2
[9] = 48 h, 1 µM, compound concentration 1 uM, replicate 1
[10] = 48 h, 1 µM, compound concentration 1 uM, replicate 2
[11] = 48 h, 10 µM, compound concentration 10 uM, replicate 1
[12] = 48 h, 10 µM, compound concentration 10 uM, replicate 2

## COc1c(C)cc(NC(=O)c2nn(Cc3ccc(F)cc3)c3c2CN(C(=O)c2ccc[nH]2)C[C@]3(C)C(N)=O)cc1C
[1]
  Population Apoptotic (%): 42%
  Population Fragmented Nuclei (%): 21%
  Population Healthy Nuclei (%): 58%
  Population Hoechst High Intensity Objects (%): 2%
  Population Membrane Permeable-Phenotype (%): 1%
  Population Mitochondria Different-Phenotype (%): 18%
  Population Mitotic Cells (%): 57%
  Population Normal (%): 97%
  Population Pyknosed Nuclei (%): 20%
  Population Tubulin-Different-Phenotype (%): 64%
  Total Cell Count: 95
[2]
  Population Apoptotic (%): 46%
  Population Fragmented Nuclei (%): 16%
  Population Healthy Nuclei (%): 51%
  Population Hoechst High Intensity Objects (%): 3%
  Population Membrane Permeable-Phenotype (%): 6%
  Population Mitochondria Different-Phenotype (%): 11%
  Population Mitotic Cells (%): 53%
  Population Normal (%): 96%
  Population Pyknosed Nuclei (%): 31%
  Population Tubulin-Different-Phenotype (%): 72%
  Total Cell Count: 86
[3]
  Population Apoptotic (%): 47%
  Population Fragmented Nuclei (%): 12%
  Population Healthy Nuclei (%): 58%
  Population Hoechst High Intensity Objects (%): 1%
  Population Membrane Permeable-Phenotype (%): 0%
  Population Mitochondria Different-Phenotype (%): 25%
  Population Mitotic Cells (%): 52%
  Population Normal (%): 98%
  Population Pyknosed Nuclei (%): 29%
  Population Tubulin-Different-Phenotype (%): 90%
  Total Cell Count: 166
[4]
  Population Apoptotic (%): 52%
  Population Fragmented Nuclei (%): 29%
  Population Healthy Nuclei (%): 38%
  Population Hoechst High Intensity Objects (%): 2%
  Population Membrane Permeable-Phenotype (%): 6%
  Population Mitochondria Different-Phenotype (%): 30%
  Population Mitotic Cells (%): 47%
  Population Normal (%): 97%
  Population Pyknosed Nuclei (%): 32%
  Total Cell Count: 115
[5]
  Population Apoptotic (%): 66%
  Population Fragmented Nuclei (%): 25%
  Population Healthy Nuclei (%): 61%
  Population Hoechst High Intensity Objects (%): 3%
  Population Membrane Permeable-Phenotype (%): 1%
  Population Mitochondria Different-Phenotype (%): 17%
  Population Mitotic Cells (%): 33%
  Population Normal (%): 96%
  Population Pyknosed Nuclei (%): 12%
  Population Tubulin-Different-Phenotype (%): 45%
  Total Cell Count: 96
[6]
  Population Apoptotic (%): 48%
  Population Fragmented Nuclei (%): 31%
  Population Healthy Nuclei (%): 38%
  Population Hoechst High Intensity Objects (%): 6%
  Population Membrane Permeable-Phenotype (%): 8%
  Population Mitotic Cells (%): 51%
  Population Normal (%): 93%
  Population Pyknosed Nuclei (%): 30%
  Population Tubulin-Different-Phenotype (%): 67%
  Total Cell Count: 95
[7]
  Population Apoptotic (%): 65%
  Population Fragmented Nuclei (%): 14%
  Population Healthy Nuclei (%): 64%
  Population Hoechst High Intensity Objects (%): 3%
  Population Membrane Permeable-Phenotype (%): 0%
  Population Mitochondria Different-Phenotype (%): 47%
  Population Mitotic Cells (%): 34%
  Population Normal (%): 96%
  Population Pyknosed Nuclei (%): 20%
  Population Tubulin-Different-Phenotype (%): 90%
  Total Cell Count: 159
[8]
  Population Apoptotic (%): 43%
  Population Fragmented Nuclei (%): 30%
  Population Healthy Nuclei (%): 47%
  Population Hoechst High Intensity Objects (%): 4%
  Population Membrane Permeable-Phenotype (%): 8%
  Population Mitochondria Different-Phenotype (%): 26%
  Population Mitotic Cells (%): 56%
  Population Normal (%): 95%
  Population Pyknosed Nuclei (%): 21%
  Population Tubulin-Different-Phenotype (%): 82%
  Total Cell Count: 110
[9]
  Population Apoptotic (%): 87%
  Population Fragmented Nuclei (%): 29%
  Population Healthy Nuclei (%): 61%
  Population Hoechst High Intensity Objects (%): 7%
  Population Membrane Permeable-Phenotype (%): 0%
  Population Mitochondria Different-Phenotype (%): 10%
  Population Mitotic Cells (%): 12%
  Population Normal (%): 92%
  Population Pyknosed Nuclei (%): 8%
  Population Tubulin-Different-Phenotype (%): 45%
  Total Cell Count: 99
[10]
  Population Apoptotic (%): 70%
  Population Fragmented Nuclei (%): 34%
  Population Healthy Nuclei (%): 45%
  Population Hoechst High Intensity Objects (%): 5%
  Population Membrane Permeable-Phenotype (%): 10%
  Population Mitotic Cells (%): 29%
  Population Normal (%): 94%
  Population Pyknosed Nuclei (%): 19%
  Population Tubulin-Different-Phenotype (%): 69%
  Total Cell Count: 91
[11]
  Population Apoptotic (%): 60%
  Population Fragmented Nuclei (%): 22%
  Population Healthy Nuclei (%): 60%
  Population Hoechst High Intensity Objects (%): 4%
  Population Membrane Permeable-Phenotype (%): 0%
  Population Mitochondria Different-Phenotype (%): 54%
  Population Mitotic Cells (%): 39%
  Population Normal (%): 95%
  Population Pyknosed Nuclei (%): 17%
  Population Tubulin-Different-Phenotype (%): 92%
  Total Cell Count: 166
[12]
  Population Apoptotic (%): 77%
  Population Fragmented Nuclei (%): 41%
  Population Healthy Nuclei (%): 51%
  Population Hoechst High Intensity Objects (%): 2%
  Population Membrane Permeable-Phenotype (%): 3%
  Population Mitochondria Different-Phenotype (%): 16%
  Population Mitotic Cells (%): 22%
  Population Normal (%): 97%
  Population Pyknosed Nuclei (%): 7%
  Population Tubulin-Different-Phenotype (%): 75%
  Total Cell Count: 122
